These results are taken from ChEMBL document CHEMBL1150151, “Dictyoquinazols A, B, and C, new neuroprotective compounds from the mushroom Dictyophora indusiata” (J Nat Prod, 2002).

Structures are written as SMILES. The source made the active and inactive calls. No cut-off for these calls is given here.

The test system of test [1] is Cortical neurone. Kind of test: Neuroprotective activity against glutamate-induced neurotoxicity in ICR mouse cortical neurons at 5 to 10 uM preincubated for 1 hr before glutamate challenge measured after 24 hrs by MTT assay. Type of test: functional. Put shortly: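 Cortical neurons from E15 ICR mouse embryos, matured 12 days, supplement-free neurobasal during assay. 1 h compound pretreatment (0.1% methanol final), then 20 μM glutamate, kept 24 h. MTT 1 mg/mL for 1 h at 37 °C, formazan dissolved in DMSO, absorbance 540 nm; percent protection from control and glutamate-only OD.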
In general terms: Tetrazolium assays rely on reduction of a dye to a coloured formazan, in cell work by metabolically active cells.

Test [2] deals with Cortical neurone. Kind of test: Neuroprotective activity against NMDA-induced neurotoxicity in ICR mouse cortical neurons preincubated for 1 hr before NMDA challenge measured after 24 hrs by MTT assay. The test is classed as functional. The procedure, abridged: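 12-day ICR mouse (E15) cortical cultures in neurobasal medium without supplement. Pretreatment with compound (methanol vehicle, 0.1% final) for 1 h, then 40 μM NMDA for 24 h. Compound range 10 to 30 μM. Survival by MTT reduction, formazan in DMSO read at 540 nm, normalised as (toxin+compound − toxin)/(control − toxin) × 100.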

The subject of test [3] is Cortical neurone. Put plainly: Neuroprotective activity against AMPA-induced neurotoxicity in ICR mouse cortical neurons preincubated for 1 hr before AMPA challenge measured after 24 hrs by MTT assay. The test is classed as functional. The procedure, abridged:
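Primary cortical cultures from gestation day 15 ICR mouse embryos, grown 12 days in B27-supplemented neurobasal medium, switched to neurobasal without supplement. Compound in methanol (0.1% final), added 1 h before 80 μM AMPA, then 24 h. Viability read by MTT (1 mg/mL, 1 h, 37 °C; DMSO-dissolved formazan at 540 nm), expressed relative to control and excitotoxin-alone wells.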

Test [4] deals with Cortical neurone. Put plainly: Neuroprotective activity against kainate-induced neurotoxicity in ICR mouse cortical neurons preincubated for 1 hr before kainate challenge measured after 24 hrs by MTT assay. The test is classed as functional. The procedure, abridged:
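Mouse (ICR, gestation day 15) cortical neuron cultures used at day 12 in neurobasal medium lacking supplement. Compound in methanol (0.1% final) given 1 h ahead of 200 μM kainate; incubation 24 h more. Viability by MTT (1 mg/mL, 1 h), DMSO-solubilised formazan at 540 nm, scaled between kainate-alone and untreated control.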

Test [5] relates to Radical scavenging activity. Put plainly: Antioxidant activity assessed as superoxide and DPPH radical scavenging activity. Type of test: functional.
Test [6] in a line: Inhibition of monoamine oxidase at 60 to 100 uM.
A short description of test [7]: Neuroprotective activity against glutamate-induced neurotoxicity in primary cultured mouse cortical neurons preincubated for 1 hr before glutamate challenge measured after 24 hrs by MTT assay.

With `COc1ccc2c(c1)CN(c1ccc(OC)cc1CO)CN2C=O`, the result in test [1] and in test [6] was Active. For the same compound, the Activity result in test [2] is “Dose-dependent effect”. Moreover, the result in test [3], in test [4], in test [5] and in test [7] was inactive.
As for `COc1ccc(-n2cnc3ccc(OC)cc3c2=O)c(CO)c1`, the result in test [1] and in test [6] was Active. In test [2], the Activity result was “Dose-dependent effect”. The outcome in test [3], in test [4], in test [5] and in test [7] was inactive.
As to `COc1ccc(N2CN(C=O)c3ccc(OC)cc3C2=O)c(CO)c1`, the result in test [1] and in test [6] was Active. Also, in test [2], the Activity result is “Dose-dependent effect”. Moreover, the result in test [3], in test [4], in test [5] and in test [7] was inactive.
